Columns and labels:
[1] = Selectivity index, ratio of CC50 for human MT4 cells to EC50 for wild type HIV-1 3B infected in human MT4 cells; assay type: toxicity, cell-based; settings: read-out: Ratio CC50/EC50
[2] = tested on: Human immunodeficiency virus 1; assay: Antiviral activity against HIV-1 harboring reverse transcriptase E138K mutant infected in human MT4 cells assessed as inhibition of virus induced cytopathic effect measured after 5 days by MTT assay; assay type: functional, organism-based; settings: Human immunodeficiency virus 1, MT4, 120 h
Procedure, shortened: (§1)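 MT-4 cells, exponentially growing, resuspended at 6 × 10^5 cells/mL and infected with the mutant HIV-1 stock at 100–300 CCID50. Compounds were added as 5-fold serial dilutions, in triplicate wells, alongside mock-infected wells. After 5 days, viability was read by MTT reduction at 540 and 690 nm using the median OD of three wells. EC50 is the concentration giving 50% protection from viral cytopathogenicity.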

[3] = tested on: Human immunodeficiency virus 1; assay: Antiviral activity against HIV-1 harboring reverse transcriptase L100I mutant infected in human MT4 cells assessed as inhibition of virus induced cytopathic effect measured after 5 days by MTT assay; assay type: functional, organism-based; settings: Human immunodeficiency virus 1, MT4, 120 h; procedure, shortened: as §1
[4] = Selectivity index, ratio of CC50 for human TZM-bl cells to EC50 for wild type HIV1 NL4-3 infected in human TZM-bl cells; assay type: toxicity, cell-based; settings: read-out: Ratio CC50/EC50
Procedure, shortened: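 Selectivity index is CC50/EC50, with both values from the TZM-bl assays: NL4-3 single-round luciferase infection and CytoTox-Glo viability, each over 1 day.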

[5] = tested on: Human immunodeficiency virus 1; assay: Antiviral activity against HIV-1 harboring reverse transcriptase F227L/V106A mutant infected in human MT4 cells assessed as inhibition of virus induced cytopathic effect measured after 5 days by MTT assay; assay type: functional, organism-based; settings: Human immunodeficiency virus 1, MT4, 120 h; procedure, shortened: as §1
[6] = tested on: Human immunodeficiency virus 1; assay: Antiviral activity against HIV-1 harboring reverse transcriptase Y188L mutant infected in human MT4 cells assessed as inhibition of virus induced cytopathic effect measured after 5 days by MTT assay; assay type: functional, organism-based; settings: Human immunodeficiency virus 1, MT4, 120 h; procedure, shortened: as §1
[7] = tested on: Human immunodeficiency virus 1; assay: Antiviral activity against HIV-1 harboring reverse transcriptase Y181C mutant infected in human MT4 cells assessed as inhibition of virus induced cytopathic effect measured after 5 days by MTT assay; assay type: functional, organism-based; settings: Human immunodeficiency virus 1, MT4, 120 h; procedure, shortened: as §1
[8] = tested on: Human immunodeficiency virus 1; assay: Antiviral activity against HIV-1 harboring reverse transcriptase K103N mutant infected in human MT4 cells assessed as inhibition of virus induced cytopathic effect measured after 5 days by MTT assay; assay type: functional, organism-based; settings: Human immunodeficiency virus 1, MT4, 120 h; procedure, shortened: as §1
[9] = tested on: Human immunodeficiency virus 1; assay: Antiviral activity against wild type HIV1 NL4-3 infected in human TZM-bl cells assessed as reduction in viral infection measured after 1 day by luciferase reporter gene assay based luminiscence assay; assay type: functional, organism-based; settings: Human immunodeficiency virus 1, NL4-3, TZM-bl, 24 h
Procedure, shortened: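 TZM-bl cells got a single-round infection with 800 TCID50 of NL4-3 at various compound concentrations, top concentration 100 ng/mL. Luminescence was read 1 day post-infection. EC50 is the concentration giving a 50% decrease in luciferase RLU versus control wells, determined in at least triplicate.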

[10] = tested on: Human immunodeficiency virus 1; assay: Antiviral activity against HIV-1 harboring reverse transcriptase RES056 mutant infected in human MT4 cells assessed as inhibition of virus induced cytopathic effect measured after 5 days by MTT assay; assay type: functional, organism-based; settings: Human immunodeficiency virus 1, MT4, 120 h; procedure, shortened: as §1
[11] = Cytotoxicity against human TZM-bl cells assessed as reduction in cell viability measured after 1 day by CytoTox-Glo assay; assay type: cell-based
Procedure, shortened: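 TZM-bl cells were cultured 1 day with various compound concentrations, in parallel with the antiviral assay, top concentration 100 ng/mL. Viable cells were measured by CytoTox-Glo. CC50 is the concentration causing a 50% reduction in cell viability.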

[12] = Cytotoxicity against human MT4 cells assessed as reduction in cell viability measured after 5 days by MTT assay; assay type: cell-based; settings: time 5 day
Procedure, shortened: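 Mock-infected MT-4 cells (6 × 10^5 cells/mL) were run in parallel with the infected wells, under serial 5-fold compound dilutions in triplicate. MTT viability was read after 5 days and the median OD of three wells used. CC50 is the concentration that reduced OD540 of the mock-infected cells by 50%.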

[13] = tested on: Human immunodeficiency virus 1; assay: Antiviral activity against wild type HIV-1 3B infected in human MT4 cells assessed as inhibition of virus-induced cytopathic effect measured after 5 days by MTT assay; assay type: functional, organism-based; settings: Human immunodeficiency virus 1, 3B, MT4, 120 h
Procedure, shortened: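 MT-4 cells at 6 × 10^5 cells/mL were infected with virus stock at 100–300 CCID50 in the presence of serial 5-fold compound dilutions, in triplicate wells. Viability was read by MTT reduction 5 days after infection, with absorbance at 540 and 690 nm and the median OD of three wells used. EC50 is the concentration giving 50% protection from viral cytopathicity.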

[14] = Antiviral activity against HIV-2 ROD infected in human MT4 cells assessed as protection against virus-induced cytopathic effect measured after 5 days by MTT assay; settings: Human immunodeficiency virus 2, ISOLATE ROD, MT4, 120 h

SMILES | selectivity ratio [1] | EC50 [2] [nM] | EC50 [3] [nM] | selectivity ratio [4] | EC50 [5] [nM] | EC50 [6] [nM] | EC50 [7] [nM] | EC50 [8] [nM] | EC50 [9] [nM] | EC50 [10] [nM] | CC50 at 24 h [11] [nM] | CC50 at 120 h [12] [nM] | EC50 [13] [nM] | EC50 [14] [nM]
Cc1ccnc2c1NC(=O)c1cccnc1N2C1CC1 [NEVIRAPINE] | > 113 | 72.8 | 373 | > 53 | 2730 | 3390 | 2320 | 1470 | 281 | 6750 | > 15000 | > 9500 | – | –
Cc1cc(C#N)cc(C)c1Oc1nc(Nc2ccc(C#N)cc2)ncc1/C=C/C(=O)N1CCN(C(=O)C(F)(F)F)CC1 | – | – | – | > 13 | – | – | – | – | 13.7 | – | > 174 | – | – | –
Cc1cc(C#N)cc(C)c1Oc1nc(Nc2ccc(C#N)cc2)ncc1/C=C/C(=O)NCCOCCO | 2280 | 47.1 | 227 | > 42 | 318 | 146 | 197 | 50.3 | 4.81 | 1050 | > 200 | 61800 | 27.1 | > 61800
Cc1cc(C#N)cc(C)c1Oc1nc(Nc2ccc(C#N)cc2)ncc1/C=C/C(=O)NCCN1CCOCC1 | 2630 | 21.8 | 263 | > 56 | 462 | 123 | 108 | 18.5 | 3.44 | 1750 | > 190 | 22400 | 8.5 | > 22400
Cc1cc(C#N)cc(C)c1Oc1nc(Nc2ccc(C#N)cc2)ncc1/C=C/C(=O)NC1CCN(C(=O)C(F)(F)F)CC1 | – | – | – | > 1 | – | – | – | – | > 170 | – | > 170 | – | – | –
Cc1cc(C#N)cc(C)c1Oc1nc(Nc2ccc(C#N)cc2)ncc1/C=C/C(=O)N1CCN(S(C)(=O)=O)CC1 | – | – | – | > 13 | – | – | – | – | 13.8 | – | > 179 | – | – | –
Cc1cc(C#N)cc(C)c1Oc1nc(Nc2ccc(C#N)cc2)ncc1/C=C/C(=O)NCCc1c[nH]c2ccccc12 | – | – | – | > 2 | – | – | – | – | 81.3 | – | > 180 | – | – | –
Cc1cc(C#N)cc(C)c1Oc1nc(Nc2ccc(C#N)cc2)ncc1/C=C/C(=O)NC1CC1 | – | – | – | > 44 | – | – | – | – | 5.1 | – | > 221 | – | – | –
Cc1cn([C@H]2C[C@H](N=[N+]=[N-])[C@@H](CO)O2)c(=O)[nH]c1=O [ZIDOVUDINE] | > 410 | 14.5 | 7 | > 1000 | 4.7 | 9.9 | 8.7 | 12.6 | 7.5 | 20.1 | > 6300 | > 7500 | 18.3 | –
Cc1cc(C#N)cc(C)c1Oc1nc(Nc2ccc(C#N)cc2)ncc1/C=C/C(=O)N1CCN(S(=O)(=O)C(F)(F)F)CC1 | – | – | – | > 1 | – | – | – | – | > 164 | – | > 164 | – | – | –
CC(=O)N1CCN(C(=O)/C=C/c2cnc(Nc3ccc(C#N)cc3)nc2Oc2c(C)cc(C#N)cc2C)CC1 | – | – | – | > 4 | – | – | – | – | 49.9 | – | > 192 | – | – | –
Cc1cc(C#N)cc(C)c1Oc1nc(Nc2ccc(C#N)cc2)ncc1/C=C/C(=O)NCC1CCN(S(C)(=O)=O)C1 (configuration not stated) | – | – | – | > 13 | – | – | – | – | 13.6 | – | > 175 | – | – | –
Cc1cc(C#N)cc(C)c1Oc1nc(Nc2ccc(C#N)cc2)nc(N)c1Br [ETRAVIRINE] | – | – | 10.2 | – | 8.2 | 15.5 | – | 2.3 | 1.45 | 60.2 | > 229 | > 4600 | – | –
Cc1cc(C#N)cc(C)c1Oc1nc(Nc2ccc(C#N)cc2)ncc1/C=C/C(=O)NC1CCN(S(C)(=O)=O)CC1 | – | – | – | > 12 | – | – | – | – | 14.2 | – | > 175 | – | – | –
CCOC(=O)/C=C/c1cnc(Nc2ccc(C#N)cc2)nc1Oc1c(C)cc(C#N)cc1C | – | – | – | > 12 | – | – | – | – | 18.7 | – | > 227 | – | – | –
O=C1Nc2ccc(Cl)cc2[C@@](C#CC2CC2)(C(F)(F)F)O1 [EFAVIRENZ] | > 2570 | 5.7 | 30.8 | > 1210 | 169 | 148 | 5.2 | 63.7 | 5.2 | 273 | > 6300 | > 6300 | 2.5 | –
Cc1cc(C#N)cc(C)c1Oc1nc(Nc2ccc(C#N)cc2)ncc1/C=C/C(=O)N1CCN(C=O)CC1 | – | – | – | > 4 | – | – | – | – | 49.3 | – | > 197 | – | – | –
Cc1cc(C#N)cc(C)c1Oc1nc(Nc2ccc(C#N)cc2)ncc1/C=C/C(=O)N1CCOCC1 | – | – | – | > 10 | – | – | – | – | 20 | – | > 208 | – | – | –
Cc1cc(C#N)cc(C)c1Oc1nc(Nc2ccc(C#N)cc2)ncc1/C=C/C(N)=O | – | – | – | > 45 | – | – | – | – | 5.36 | – | > 243 | – | – | –
Cc1cc(C#N)cc(C)c1Oc1nc(Nc2ccc(C#N)cc2)ncc1/C=C/C(=O)NC1CCN(S(C)(=O)=O)C1 (configuration not stated) | – | – | – | > 12 | – | – | – | – | 14.7 | – | > 179 | – | – | –
Cc1cc(C#N)cc(C)c1Oc1nc(Nc2ccc(C#N)cc2)ncc1/C=C/C(=O)NC1CCN(S(=O)(=O)C(F)(F)F)CC1 | – | – | – | > 1 | – | – | – | – | > 160 | – | > 160 | – | – | –
Cc1cc(C#N)cc(C)c1Oc1nc(Nc2ccc(C#N)cc2)ncc1/C=C/C(=O)NCC1CCN(S(C)(=O)=O)CC1 | – | – | – | > 13 | – | – | – | – | 12.8 | – | > 171 | – | – | –

Source: ChEMBL document CHEMBL4819008, “Design, synthesis, and evaluation of "dual-site"-binding diarylpyrimidines targeting both NNIBP and the NNRTI adjacent site of the HIV-1 reverse transcriptase” (Eur J Med Chem, 2021)
